The record followed here is ChEMBL document CHEMBL1138596, “Synthesis and biological evaluation of novel 4-(hetero) aryl-2-piperazino quinazolines as anti-leishmanial and anti-proliferative agents” (Bioorg Med Chem Lett, 2009).

The test system of data set [1] is Leishmania donovani. The data set is described as follows: Antileishmanial activity against Leishmania donovani MHOM/IN/Dd8 promastigotes assessed as luciferase activity after 72 hrs. Conditions: MHOM/IN/Dd8, 72 h. It is filed as functional, organism-based. The procedure, abridged: (§1)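 L. donovani parasites transfected with firefly luciferase gene, maintained in medium 199 with 10% fetal calf serum, penicillin (50 U/ml) and streptomycin under G418 pressure; compounds tested at various concentrations against transgenic promastigotes and intracellular amastigotes; IC50 calculated by Probit analysis.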

Data set [2] relates to Leishmania donovani. Nature of the data set: Antileishmanial activity against Leishmania donovani MHOM/IN/Dd8 amastigotes infected in mouse J774A1 cells assessed as luciferase activity after 48 hrs. It is filed as functional, organism-based. Conditions: for IC50: MHOM/IN/Dd8, J774.A1, 48 h; for Activity: J774.A1. The procedure, abridged:
as §1

The nature of data set [3]: Cytotoxicity against mouse J774A1 cells. It is filed as cell-based, J774.A1. Summed up:
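Mouse macrophage line J-774-A-1; cytotoxicity read by MTT assay.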

A short description of data set [4]: (§2) Selectivity index, ratio of CC50 for mouse J774A1 cells to IC50 for Leishmania donovani MHOM/IN/Dd8 amastigotes. It is filed as functional, J774.A1.
A further data set deals with DU-145. The data set is described as follows: Antiproliferative activity against human DU145 cells by MTT assay. It is filed as functional, cell-based. Summed up:
(§3)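 Twofold serial dilutions of compound up to a highest concentration of 50 µg/mL; viability read by MTT assay; panel of DU145 prostate, MCF-7 breast, KB oral epidermal, C33A cervical carcinoma lines and non-cancerous VERO cells.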

The next data set deals with MCF7. The data set is described as follows: Antiproliferative activity against human MCF7 cells by MTT assay. It is filed as functional, cell-based. Summed up: as §3
In a further data set the test system is C-33-A. Nature of the data set: Antiproliferative activity against human C33A cells by MTT assay. It is filed as functional, cell-based. The procedure, abridged:
as §3

The next data set relates to KB. The data set is described as follows: Antiproliferative activity against human KB cells by MTT assay. It is filed as functional, cell-based. Summed up:
as §3

The subject of another data set is Vero. Nature of the data set: Antiproliferative activity against african green monkey Vero cells by MTT assay. Conditions: Chlorocebus sabaeus. It is filed as cell-based. The procedure, abridged: as §3
A general note: Tetrazolium assays rely on reduction of a dye to a coloured formazan, in cell work by metabolically active cells.

In the next data set the test system is J774.A1. Described as §2. It is filed as functional.

≈ marks a conversion by molar mass, not a printed value.

For orientation: IC50 means the point on the concentration scale where inhibition reaches its midpoint. Broadly, the CC50 is the concentration giving 50% cytotoxicity. In the case of `COc1ccc(-c2nc(N3CCNCC3)nc3ccccc23)c(OC)c1`, the IC50 with Leishmania donovani [1] was 0.624 µg/mL (≈ 1.78 µM); in the data set with Leishmania donovani [2], 5.11 µg/mL (≈ 14.6 µM); in the data set with DU-145 it was greater than 50 µg/mL; in the data set with MCF7 it was greater than 50 µg/mL; in the data set with C-33-A, greater than 50 µg/mL; in the data set on KB, greater than 50 µg/mL. The IC50 in the data set with Vero is greater than 50 µg/mL. For the same compound, half-maximal cytotoxicity in data set [3] (CC50) was put at 3.98 µg/mL (≈ 11.4 µM). For the same compound, the “Ratio CC50/IC50” value in [4] came to 0.78.
Take `Fc1ccc(N2CCN(c3nc(-c4c[nH]c5ccccc45)c4ccccc4n3)CC2)cc1`: the IC50 with Leishmania donovani [1] is 1.72 µg/mL (≈ 4.06 µM); in the data set on Leishmania donovani [2] it was 12.3 µg/mL (≈ 29.1 µM); in the data set with DU-145, greater than 50 µg/mL; in the data set with MCF7 it was greater than 50 µg/mL; in the data set with C-33-A, greater than 50 µg/mL; in the data set with KB, greater than 50 µg/mL. The compound also returned an IC50 with Vero greater than 50 µg/mL. For the same compound, the midpoint of cytotoxicity in [3], the CC50, lay at 23.4 µg/mL (≈ 55.3 µM). For the same compound, in data set [4], the “Ratio CC50/IC50” value came to 1.9.
`N=C(N)c1ccc(OCCCCCOc2ccc(C(=N)N)cc2)cc1` [PENTAMIDINE]: the “Ratio CC50/IC50” value in data set [4] amounted to 2.07.
In the case of `CN1CCN(c2nc(-c3cn(C)c4ccccc34)c3ccccc3n2)CC1`, the IC50 with Leishmania donovani [1] is 0.62 µg/mL (≈ 1.73 µM); in the data set with DU-145, greater than 50 µg/mL; in the data set on MCF7 it was greater than 50 µg/mL; in the data set on C-33-A, greater than 50 µg/mL; in the data set on KB, greater than 50 µg/mL; in the data set on Vero it was greater than 50 µg/mL. For the same compound, in the data set with Leishmania donovani [2], the Activity result is “Toxic”. In addition, in data set [3], it took 1.03 µg/mL (≈ 2.88 µM) to reach half-maximal cytotoxicity (CC50).
Turning to `CN1CCN(c2nc(-c3c[nH]c4ccccc34)c3ccccc3n2)CC1`, the IC50 turned out to be 0.68 µg/mL (≈ 1.98 µM) in the data set on Leishmania donovani [1]; 4.17 µg/mL (≈ 12.1 µM) in the data set on Leishmania donovani [2]; 20.8 µg/mL (≈ 60.6 µM) with DU-145; 6 µg/mL (≈ 17.5 µM) in the data set on MCF7; 11.5 µg/mL (≈ 33.5 µM) in the data set on C-33-A; 4.9 µg/mL (≈ 14.3 µM) in the data set with KB. Besides, in the data set on Vero, the IC50 was determined as 22.3 µg/mL (≈ 64.9 µM). The CC50 in data set [3] came to 7.27 µg/mL (≈ 21.2 µM). The “Ratio CC50/IC50” value in data set [4] came out at 1.74.
With `COc1cc(OC)c(-c2nc(N3CCN(C)CC3)nc3ccccc23)c(OC)c1`, the IC50 is 6.2 µg/mL (≈ 15.7 µM) in the data set with Leishmania donovani [1]; 12.4 µg/mL (≈ 31.6 µM) in the data set on Leishmania donovani [2]; greater than 50 µg/mL in the data set with DU-145; greater than 50 µg/mL in the data set on MCF7; greater than 50 µg/mL with C-33-A; greater than 50 µg/mL in the data set on KB. Moreover, the IC50 with Vero is greater than 50 µg/mL. For the same compound, the CC50 in [3] is greater than 100 µg/mL. The “Ratio CC50/IC50” value in [4] was greater than 8.03.
Take `c1ccc2c(-c3c[nH]c4ccccc34)nc(N3CCOCC3)nc2c1`: the IC50 was 1.8 µg/mL (≈ 5.45 µM) with Leishmania donovani [1]; 25.1 µg/mL (≈ 76.1 µM) in the data set with Leishmania donovani [2]; greater than 50 µg/mL with DU-145; greater than 50 µg/mL in the data set on MCF7; greater than 50 µg/mL in the data set with C-33-A; greater than 50 µg/mL with KB. The compound also registered an IC50 in the data set on Vero greater than 50 µg/mL. In data set [3], this compound showed a CC50 of 50.1 µg/mL (≈ 152 µM). Also, in [4], the “Ratio CC50/IC50” value turned out to be 1.99.
Turning to `c1ccc2c(-c3c[nH]c4ccccc34)nc(N3CCCCC3)nc2c1`, the IC50 in the data set with Leishmania donovani [1] is greater than 10 µg/mL; in the data set with DU-145, greater than 50 µg/mL; in the data set on MCF7, greater than 50 µg/mL; in the data set on C-33-A it was greater than 50 µg/mL; in the data set on KB, greater than 50 µg/mL; with Vero it was greater than 50 µg/mL.
`Cn1cc(-c2nc(N3CCNCC3)nc3ccccc23)c2ccccc21`: the IC50 in the data set with Leishmania donovani [1] is 0.28 µg/mL (≈ 0.815 µM); with Leishmania donovani [2] it was 12.5 µg/mL (≈ 36.4 µM); in the data set on DU-145, greater than 50 µg/mL; with MCF7, greater than 50 µg/mL; in the data set with C-33-A, greater than 50 µg/mL; in the data set on KB it was greater than 50 µg/mL. In the data set with Vero, the IC50 was greater than 50 µg/mL. In [3], this compound displayed a CC50 of 16 µg/mL (≈ 46.6 µM). For the same compound, the “Ratio CC50/IC50” value in data set [4] is given as 1.28.
Take `COc1cc(OC)c(-c2nc(N3CCNCC3)nc3ccccc23)c(OC)c1`: the IC50 was 0.25 µg/mL (≈ 0.657 µM) in the data set on Leishmania donovani [1]; greater than 50 µg/mL in the data set with DU-145; greater than 50 µg/mL in the data set with MCF7; greater than 50 µg/mL in the data set with C-33-A; greater than 50 µg/mL in the data set with KB; greater than 50 µg/mL in the data set on Vero. Further, the Activity result in the data set with Leishmania donovani [2] is “Toxic”.
As to `COc1ccc(-c2nc(N3CCN(C)CC3)nc3ccccc23)c(OC)c1`, the IC50 with Leishmania donovani [1] was 3.79 µg/mL (≈ 10.4 µM); in the data set on Leishmania donovani [2], 4.28 µg/mL (≈ 11.7 µM); with DU-145, greater than 50 µg/mL; in the data set with MCF7, greater than 50 µg/mL; in the data set with C-33-A it was greater than 50 µg/mL; with KB, greater than 50 µg/mL. The IC50 with Vero was greater than 50 µg/mL. This compound gave a CC50 in [3] of 18 µg/mL (≈ 49.4 µM). Further, the “Ratio CC50/IC50” value in [4] came to 4.21.
Sodium stilbogluconate: in the data set with J774.A1, the Ratio CC50/IC50 stood at 6.38.
Take `c1ccc2c(-c3c[nH]c4ccccc34)nc(N3CCNCC3)nc2c1`: the IC50 in the data set on Leishmania donovani [1] was found to be 0.56 µg/mL (≈ 1.7 µM); in the data set on DU-145, 12.5 µg/mL (≈ 37.9 µM); with MCF7 it was 14.1 µg/mL (≈ 42.8 µM); with C-33-A, 8.2 µg/mL (≈ 24.9 µM); in the data set on KB, 4 µg/mL (≈ 12.1 µM); in the data set with Vero, 8.9 µg/mL (≈ 27 µM). The Activity result in the data set on Leishmania donovani [2] was “Toxic”. In data set [3], it took 3.11 µg/mL (≈ 9.44 µM) to reach half-maximal cytotoxicity (CC50).
